Where a SMILES comes first, the peptide text is derived from it.

Sequence of Integrin alpha-IIb/beta-3 (P05106 27-788 limits assumed): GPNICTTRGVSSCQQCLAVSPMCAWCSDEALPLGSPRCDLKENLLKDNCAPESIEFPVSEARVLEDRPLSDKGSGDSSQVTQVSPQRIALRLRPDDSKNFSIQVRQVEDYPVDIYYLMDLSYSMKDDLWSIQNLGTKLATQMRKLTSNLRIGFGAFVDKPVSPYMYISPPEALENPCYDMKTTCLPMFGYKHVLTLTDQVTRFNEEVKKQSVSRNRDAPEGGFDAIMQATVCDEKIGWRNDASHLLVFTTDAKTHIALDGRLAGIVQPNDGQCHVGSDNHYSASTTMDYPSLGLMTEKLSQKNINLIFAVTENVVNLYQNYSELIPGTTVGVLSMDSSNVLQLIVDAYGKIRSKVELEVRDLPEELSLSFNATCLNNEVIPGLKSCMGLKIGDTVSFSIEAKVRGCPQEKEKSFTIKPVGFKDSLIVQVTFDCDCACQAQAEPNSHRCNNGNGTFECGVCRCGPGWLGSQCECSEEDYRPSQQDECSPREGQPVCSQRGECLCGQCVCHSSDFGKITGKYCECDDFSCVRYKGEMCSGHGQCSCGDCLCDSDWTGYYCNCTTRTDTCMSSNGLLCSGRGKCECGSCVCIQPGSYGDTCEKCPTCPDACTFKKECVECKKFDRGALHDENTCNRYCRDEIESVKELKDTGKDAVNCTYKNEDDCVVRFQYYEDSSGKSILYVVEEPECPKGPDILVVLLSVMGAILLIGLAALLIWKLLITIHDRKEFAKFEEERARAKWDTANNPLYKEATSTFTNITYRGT
Sequence of Integrin alpha-IIb/beta-3 (P08514 32-887 limits assumed): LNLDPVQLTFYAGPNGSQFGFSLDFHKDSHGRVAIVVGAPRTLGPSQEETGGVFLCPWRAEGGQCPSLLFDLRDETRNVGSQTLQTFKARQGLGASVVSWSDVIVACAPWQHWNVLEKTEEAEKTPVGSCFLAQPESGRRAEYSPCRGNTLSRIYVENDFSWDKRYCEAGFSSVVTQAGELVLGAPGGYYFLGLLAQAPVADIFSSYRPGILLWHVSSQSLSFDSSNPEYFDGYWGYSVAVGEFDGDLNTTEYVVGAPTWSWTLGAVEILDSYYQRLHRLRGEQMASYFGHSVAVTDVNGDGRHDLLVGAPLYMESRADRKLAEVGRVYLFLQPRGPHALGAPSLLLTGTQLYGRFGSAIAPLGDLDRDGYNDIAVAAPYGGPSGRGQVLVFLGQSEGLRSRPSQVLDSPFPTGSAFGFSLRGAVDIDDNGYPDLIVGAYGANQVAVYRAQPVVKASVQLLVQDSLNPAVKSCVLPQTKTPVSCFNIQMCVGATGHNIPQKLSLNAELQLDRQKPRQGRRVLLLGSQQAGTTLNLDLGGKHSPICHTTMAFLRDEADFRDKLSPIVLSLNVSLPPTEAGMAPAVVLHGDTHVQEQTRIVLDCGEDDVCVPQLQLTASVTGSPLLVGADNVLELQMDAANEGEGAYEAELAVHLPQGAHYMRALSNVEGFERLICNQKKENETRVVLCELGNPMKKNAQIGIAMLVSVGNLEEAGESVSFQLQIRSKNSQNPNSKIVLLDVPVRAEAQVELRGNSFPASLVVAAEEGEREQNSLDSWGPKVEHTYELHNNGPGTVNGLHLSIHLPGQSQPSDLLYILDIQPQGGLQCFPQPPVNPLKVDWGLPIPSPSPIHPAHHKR
Sequence of Integrin alpha-IIb/beta-3 (P08514 891-1039 limits assumed): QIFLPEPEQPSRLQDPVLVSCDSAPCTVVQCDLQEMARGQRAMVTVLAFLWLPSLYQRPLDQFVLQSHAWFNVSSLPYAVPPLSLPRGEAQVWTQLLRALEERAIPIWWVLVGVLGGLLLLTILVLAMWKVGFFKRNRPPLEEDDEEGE

This test has as its target Integrin alpha-IIb/beta-3 (Homo sapiens, UniProt P08514+P05106). Briefly: Inhibition of platelet aggregation (PRP). Put shortly:
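Aggregation of platelets in platelet-rich plasma was induced with ADP, and inhibition of this aggregation was measured.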
Usually IC50 stands for the concentration that gives 50% inhibition. Low values mean inhibition by little substance, high ones a need for much substance. The molecule `N=C(N)NCCCCCCCC(=O)N[C@@H](CC(=O)O)C(=O)NCCc1ccccc1` gave an IC50 of 60 µM.
To `N=C(N)NCCCCCCCC(=O)N[C@@H](CC(=O)O)C(=O)N[C@@H](Cc1ccccc1)c1nnn[nH]1` belongs 4 µM.
To `NC(N)=NCCC[C@H](N)C(=O)NCC(=O)N[C@@H](CC(=O)O)C(=O)N[C@@H](Cc1ccccc1)C(=O)O` (H-RGDF-OH) belongs 40 µM; to `N=C(N)NCCCCCCCC(=O)N[C@@H](CC(=O)O)C(=O)N[C@@H](Cc1ccccc1)C(=O)O` [N-(1-Carboxy-2-phenyl-ethyl)-3-[8-(diaminomethyl-amino)-octanoylamino]-succinamic acid], 1.6 µM.

The values above are taken from BindingDB's records for doi:10.1021/jm00104a019 (Searle Research & Development, 1993).
